Assays:
[1] = target: T1, NTPDase1 (ectonucleoside triphosphate diphosphohydrolase 1) (Homo sapiens, UniProt P49961); assay: Stability assessed as human NTPDase1-mediated compound hydrolysis; type: ADME; conditions: human NTPDase1 enzyme, read-out: Drug degradation
T1 sequence (P49961 whole entry): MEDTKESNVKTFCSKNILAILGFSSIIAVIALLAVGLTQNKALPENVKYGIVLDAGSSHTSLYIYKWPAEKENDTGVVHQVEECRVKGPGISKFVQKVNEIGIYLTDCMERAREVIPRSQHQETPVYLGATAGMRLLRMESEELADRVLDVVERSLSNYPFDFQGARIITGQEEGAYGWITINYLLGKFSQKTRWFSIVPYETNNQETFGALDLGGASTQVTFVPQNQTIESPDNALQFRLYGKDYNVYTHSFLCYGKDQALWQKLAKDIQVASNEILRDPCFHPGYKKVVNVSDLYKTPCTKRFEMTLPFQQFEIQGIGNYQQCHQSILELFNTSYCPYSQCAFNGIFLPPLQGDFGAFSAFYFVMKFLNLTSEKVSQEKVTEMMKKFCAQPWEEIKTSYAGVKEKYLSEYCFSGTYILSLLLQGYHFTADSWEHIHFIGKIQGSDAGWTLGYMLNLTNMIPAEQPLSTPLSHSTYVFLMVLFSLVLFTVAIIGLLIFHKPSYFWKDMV
Summary of the method: (§1)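 Each analogue offered as substrate to recombinant human NTPDase (COS-7 transfected cell protein extracts) at 37 °C, pH 7.4 Ca2+/Tris medium, 15 min; Pi released measured by malachite green at 630 nm; hydrolysis expressed relative to ATP set as 100%; mean ± SD of three independent experiments, each in duplicate.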

[2] = target: T2, NTPDase2 (ectonucleoside triphosphate diphosphohydrolase 2) (Homo sapiens, UniProt Q9Y5L3); assay: Stability assessed as human NTPDase2-mediated compound hydrolysis; type: ADME; conditions: human NTPDase2 enzyme, read-out: Drug degradation; summary of the method: as §1
T2 sequence (Q9Y5L3 whole entry): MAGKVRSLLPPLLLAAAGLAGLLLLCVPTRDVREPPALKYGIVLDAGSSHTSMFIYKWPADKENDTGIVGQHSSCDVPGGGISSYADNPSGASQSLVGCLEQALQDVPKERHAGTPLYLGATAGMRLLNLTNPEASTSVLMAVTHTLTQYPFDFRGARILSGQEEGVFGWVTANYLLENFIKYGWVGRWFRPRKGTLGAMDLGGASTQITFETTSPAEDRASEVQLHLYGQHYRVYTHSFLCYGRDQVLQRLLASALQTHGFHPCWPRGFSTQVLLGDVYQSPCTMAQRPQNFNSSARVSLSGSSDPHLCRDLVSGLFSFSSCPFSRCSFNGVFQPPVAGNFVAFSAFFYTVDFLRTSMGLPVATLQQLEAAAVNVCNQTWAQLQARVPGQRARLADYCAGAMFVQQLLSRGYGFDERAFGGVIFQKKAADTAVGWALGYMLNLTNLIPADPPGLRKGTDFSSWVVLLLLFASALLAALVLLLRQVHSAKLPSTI

[3] = target: T3, NTPDase3 (ectonucleoside triphosphate diphosphohydrolase 3) (Homo sapiens, UniProt O75355); assay: Stability assessed as human NTPDase3-mediated compound hydrolysis; type: ADME; conditions: human NTPDase3 enzyme, read-out: Drug degradation; summary of the method: as §1
T3 sequence (O75355 whole entry): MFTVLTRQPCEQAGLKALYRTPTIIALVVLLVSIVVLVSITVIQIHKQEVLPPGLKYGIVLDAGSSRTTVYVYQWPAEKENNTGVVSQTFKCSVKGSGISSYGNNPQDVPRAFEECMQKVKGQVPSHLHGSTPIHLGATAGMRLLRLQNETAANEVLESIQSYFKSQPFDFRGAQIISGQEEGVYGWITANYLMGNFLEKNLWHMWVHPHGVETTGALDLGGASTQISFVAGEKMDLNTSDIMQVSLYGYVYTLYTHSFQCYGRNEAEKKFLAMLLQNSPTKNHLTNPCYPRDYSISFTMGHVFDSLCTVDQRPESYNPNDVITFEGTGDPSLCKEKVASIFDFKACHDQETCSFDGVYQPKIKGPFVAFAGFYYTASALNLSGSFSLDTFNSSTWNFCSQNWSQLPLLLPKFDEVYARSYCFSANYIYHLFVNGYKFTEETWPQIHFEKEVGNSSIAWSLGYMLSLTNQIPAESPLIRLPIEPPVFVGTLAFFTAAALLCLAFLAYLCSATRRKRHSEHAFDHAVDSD

[4] = Stability assessed as human compound hydrolysis; conditions: read-out: Drug degradation
[5] = target: T4, Ectonucleoside triphosphate diphosphohydrolase 2 (Homo sapiens) (UniProt Q9Y5L3); assay: Inhibition of recombinant human NTPDase2 transfected in COS-7 cells using ATP substrate at 100 uM relative to control; type: cell-based
T4 sequence (whole entry): T2 sequence (Q9Y5L3 whole entry)
Summary of the method: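 Extracts of COS-7 cells expressing human NTPDase2, preincubated 3 min at 37 °C in 5 mM CaCl2/80 mM Tris pH 7.4; ATP and compound both 100 μM; stopped at 15 min with malachite green, Pi at 630 nm; ATP alone set as 100%; mean ± SD of three experiments in triplicate.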

[6] = target: T5, Ectonucleotide pyrophosphatase/phosphodiesterase family member 1 (Homo sapiens) (UniProt P22413); assay: Inhibition of human NPP1 using pNP-TMP substrate relative to control; conditions: concentration not given here
T5 sequence (whole entry): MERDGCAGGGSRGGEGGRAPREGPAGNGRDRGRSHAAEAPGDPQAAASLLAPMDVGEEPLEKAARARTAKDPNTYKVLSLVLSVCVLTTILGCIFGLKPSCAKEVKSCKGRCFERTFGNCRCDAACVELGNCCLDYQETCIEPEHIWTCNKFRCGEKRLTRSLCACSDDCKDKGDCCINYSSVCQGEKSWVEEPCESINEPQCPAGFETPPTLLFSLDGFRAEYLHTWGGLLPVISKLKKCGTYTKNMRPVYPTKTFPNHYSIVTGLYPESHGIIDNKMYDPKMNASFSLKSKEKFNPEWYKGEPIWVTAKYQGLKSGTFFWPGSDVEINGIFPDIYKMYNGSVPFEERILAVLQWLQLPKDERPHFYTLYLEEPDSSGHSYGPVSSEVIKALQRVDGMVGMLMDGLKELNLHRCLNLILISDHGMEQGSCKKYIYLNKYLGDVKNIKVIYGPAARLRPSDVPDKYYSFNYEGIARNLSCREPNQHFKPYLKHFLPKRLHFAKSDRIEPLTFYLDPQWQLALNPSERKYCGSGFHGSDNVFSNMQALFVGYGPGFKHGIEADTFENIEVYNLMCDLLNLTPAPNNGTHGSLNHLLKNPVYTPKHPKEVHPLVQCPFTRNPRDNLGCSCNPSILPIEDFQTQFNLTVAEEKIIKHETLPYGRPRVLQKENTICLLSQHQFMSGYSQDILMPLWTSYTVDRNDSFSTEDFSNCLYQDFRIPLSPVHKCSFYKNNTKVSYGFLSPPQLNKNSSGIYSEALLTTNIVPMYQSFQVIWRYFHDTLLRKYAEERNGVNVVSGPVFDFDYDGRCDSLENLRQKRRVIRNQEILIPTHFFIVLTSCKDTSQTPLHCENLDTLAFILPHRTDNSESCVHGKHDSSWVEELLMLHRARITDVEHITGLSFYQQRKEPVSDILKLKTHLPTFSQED
Summary of the method: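 Extract of COS-7 cells transfected with human NPP1, preincubated 3 min at 37 °C in 1 mM CaCl2, 140 mM NaCl, 5 mM KCl, 50 mM Tris pH 8.5; started with 100 μM pNP-TMP, compound 100 μM; p-nitrophenol read at 410 nm after 15 min; activity without compound = 100%; mean ± SD, three experiments in triplicate.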

[7] = target: 5'-nucleotidase (Homo sapiens) (UniProt P21589); assay: Inhibition of AMPase activity of human ecto-5'-nucleotidase using AMP substrate relative to control; conditions: concentration not given here
Summary of the method: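 Human ecto-5′-nucleotidase in protein extracts of transfected COS-7 cells; 3 min preincubation at 37 °C in 5 mM CaCl2/80 mM Tris pH 7.4 (or Tris-Ringer); started with 100 μM AMP, compound also 100 μM; stopped after 15 min with malachite green, Pi read at 630 nm; activity without compound set as 100%; mean ± SD, three experiments in triplicate.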

[8] = target: T6, Ectonucleoside triphosphate diphosphohydrolase 2 (Homo sapiens, UniProt Q9Y5L3); assay: Inhibition of recombinant human NTPDase2 transfected in COS-7 cells using ATP substrate; type: cell-based
T6 sequence (Q9Y5L3 whole entry): T2 sequence (Q9Y5L3 whole entry)

Chain of 5'-nucleotidase (Homo sapiens) (P21589 whole entry): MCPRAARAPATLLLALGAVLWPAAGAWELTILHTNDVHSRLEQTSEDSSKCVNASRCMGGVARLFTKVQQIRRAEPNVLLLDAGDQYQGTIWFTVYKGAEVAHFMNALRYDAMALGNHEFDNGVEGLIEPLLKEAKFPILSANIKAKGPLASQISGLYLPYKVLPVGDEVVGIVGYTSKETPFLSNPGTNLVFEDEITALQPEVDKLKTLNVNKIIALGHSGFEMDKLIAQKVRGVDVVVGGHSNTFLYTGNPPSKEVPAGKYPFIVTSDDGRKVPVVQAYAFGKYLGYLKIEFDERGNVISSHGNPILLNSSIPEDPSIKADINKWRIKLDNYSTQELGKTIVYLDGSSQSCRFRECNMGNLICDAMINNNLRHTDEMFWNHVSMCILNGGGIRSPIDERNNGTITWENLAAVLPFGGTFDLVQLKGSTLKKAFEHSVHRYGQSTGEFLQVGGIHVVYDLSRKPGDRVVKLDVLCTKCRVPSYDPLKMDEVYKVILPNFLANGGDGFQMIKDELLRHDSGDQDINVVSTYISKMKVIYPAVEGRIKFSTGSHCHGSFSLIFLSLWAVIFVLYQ

| metabolised [1] | metabolised [2] | metabolised [3] | metabolised [4] | inhibition [5] | inhibition [6] | inhibition [7] | IC50 [8] | Ki [8] | SMILES |
| --- | --- | --- | --- | --- | --- | --- | --- | --- | --- |
| 0% | 0% | 4% | 2% |  |  |  |  |  | CN(C)c1ncnc2c1ncn2[C@@H]1O[C@H](COP(=O)(O)O)[C@@H](O)[C@H]1O |
| 44% | 11.5% |  |  |  |  |  |  |  | CCCCCCSc1nc(N)c2nnn([C@@H]3O[C@H](COP(=O)(O)OP(=O)(O)OP(=O)(O)O)[C@@H](O)[C@H]3O)c2n1 |
| 6% | 3% | 10% | 5% | 10% |  |  |  |  | O=P(O)(O)OC[C@H]1O[C@@H](n2cnc3c(N(Cc4ccccc4)Cc4ccccc4)ncnc32)[C@H](O)[C@@H]1O |
| 73% | 38.5% |  |  |  |  |  |  |  | Nc1ncnc2c1nnn2[C@@H]1O[C@H](COP(=O)(O)OP(=O)(O)OP(=O)(O)O)[C@@H](O)[C@H]1O |
| 14% | 3% | 8% | 13% | 0% |  |  |  |  | O=P(O)(O)OP(=O)(O)OP(=O)(O)OC[C@H]1O[C@@H](n2cnc3c(N(Cc4ccccc4)Cc4ccccc4)ncnc32)[C@H](O)[C@@H]1O |
| 2.3% | 2.8% | 0.8% |  | 70% | > 50% | 10% | 40 µM | 21 µM | CCCCCCSc1nc(N)c2ncn([C@@H]3O[C@H](COP(=O)(O)OP(=O)(O)CP(=O)(O)O)[C@@H](O)[C@H]3O)c2n1 |
| 87% | 77% |  |  |  |  |  |  |  | CNc1ncnc2c1ncn2[C@@H]1O[C@H](COP(=O)(O)OP(=O)(O)OP(=O)(O)O)[C@@H](O)[C@H]1O |
| 74% | 73% |  |  |  |  |  |  |  | CN(C)c1ncnc2c1ncn2[C@@H]1O[C@H](COP(=O)(O)OP(=O)(O)OP(=O)(O)O)[C@@H](O)[C@H]1O |
| 22% | 0% | 2% | 20% | 42% |  |  |  |  | CCN(CC)c1ncnc2c1ncn2[C@@H]1O[C@H](COP(=O)(O)OP(=O)(O)OP(=O)(O)O)[C@@H](O)[C@H]1O |
